The text below walks through data of ChEMBL document CHEMBL3580600, “Design, Synthesis, and Evaluation of 4- and 5-Substituted o-(Octanesulfonamido)benzoic Acids as Inhibitors of Glycerol-3-Phosphate Acyltransferase” (Medchemcomm, 2014).

In general, IC50 refers to the concentration needed to halve the response being measured. A low value points to greater potency.

For the assay, the target named is T1, Glycerol-3-phosphate acyltransferase 1, mitochondrial (Mus musculus, UniProt Q61586).
T1 sequence (Q61586 whole entry): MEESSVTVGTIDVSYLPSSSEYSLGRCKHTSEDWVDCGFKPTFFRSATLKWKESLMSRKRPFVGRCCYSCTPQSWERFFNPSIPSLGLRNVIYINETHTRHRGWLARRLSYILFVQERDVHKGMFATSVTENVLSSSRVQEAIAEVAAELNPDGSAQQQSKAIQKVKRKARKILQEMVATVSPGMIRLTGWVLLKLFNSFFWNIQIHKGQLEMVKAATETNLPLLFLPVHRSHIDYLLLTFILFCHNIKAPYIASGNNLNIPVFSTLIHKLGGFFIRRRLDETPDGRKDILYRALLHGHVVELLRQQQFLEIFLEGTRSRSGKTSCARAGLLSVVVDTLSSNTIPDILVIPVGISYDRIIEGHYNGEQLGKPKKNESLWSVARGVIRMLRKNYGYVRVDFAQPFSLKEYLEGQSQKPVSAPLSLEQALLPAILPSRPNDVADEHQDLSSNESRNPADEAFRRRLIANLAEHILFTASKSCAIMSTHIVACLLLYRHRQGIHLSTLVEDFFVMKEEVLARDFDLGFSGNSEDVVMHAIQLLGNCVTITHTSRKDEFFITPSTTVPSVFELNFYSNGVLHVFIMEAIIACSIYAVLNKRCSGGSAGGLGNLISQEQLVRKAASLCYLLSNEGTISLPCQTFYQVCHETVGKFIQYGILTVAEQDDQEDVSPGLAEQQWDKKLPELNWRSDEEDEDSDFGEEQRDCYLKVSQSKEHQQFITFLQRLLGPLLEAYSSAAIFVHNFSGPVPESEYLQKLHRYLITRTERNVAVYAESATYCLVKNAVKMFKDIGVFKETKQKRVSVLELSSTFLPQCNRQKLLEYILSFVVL
Briefly: Inhibition of GPAT in BALB/c mouse mitochondria using 14C-labeled glycerol-3-phosphate and palmitoyl-CoA incubated for 10 mins by scintillation counting method. Summed up: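 Mitochondria isolated from freshly harvested BALB/c mouse liver by differential centrifugation (1000 × g, then 3500 × g, twice) and resuspended in HEPES pH 7.4 storage buffer. Reaction in 75 mM Tris/HCl pH 7.4, 4 mM MgCl₂, 2 mg/mL BSA, 14C-glycerol-3-phosphate (7.6 mCi/mmol), 50 μM palmitoyl-CoA. Inhibitor 0–40 μg/mL in DMSO. Triplicates. IC50 taken relative to DMSO vehicle control activity.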
Compound `CCCCCCCCS(=O)(=O)Nc1cc(-c2ccccc2-c2ccccc2)ccc1C(=O)O` registered an IC50 of 17.1 µM.

Consider `CCCCCCCCS(=O)(=O)Nc1cc(-c2cccc(F)c2)ccc1C(=O)O`, for which the IC50 turned out to be 32.6 µM.

On to `CCCCCCCCS(=O)(=O)Nc1cc(-c2ccc(CCCC)cc2)ccc1C(=O)O`, for which the IC50 is 15.7 µM.

`CCCCCCCCS(=O)(=O)Nc1ccc(-c2ccc(CCCC)cc2)cc1C(=O)O` returned a 50% inhibitory concentration (IC50) of 9 µM.

With `CCCCCCCCS(=O)(=O)Nc1cc(-c2ccc(O)cc2)ccc1C(=O)O`, the IC50 was 64.8 µM.

`CCCCCCCCS(=O)(=O)Nc1cc(-c2ccc(OC)cc2)ccc1C(=O)O` returned an IC50 of 13.3 µM.

Consider `CCCCCCCCS(=O)(=O)Nc1ccc(-c2ccc(Cl)cc2)cc1C(=O)O`, for which the IC50 was determined as 9.2 µM.

For `CCCCCCCCS(=O)(=O)Nc1cc(-c2ccccc2F)ccc1C(=O)O`, the IC50 was 47.2 µM.

`CCCCCCCCS(=O)(=O)Nc1cc(-c2ccc(-c3ccccc3)cc2)ccc1C(=O)O`: the concentration for half-maximal inhibition (IC50) came out at 13.5 µM.

The compound `CCCCCCCCS(=O)(=O)Nc1cc(CCc2ccc(OC)cc2)ccc1C(=O)O` yielded an IC50 of 43 µM.

Turning to `CCCCCCCCS(=O)(=O)Nc1ccc(C(=O)c2ccc(-c3ccccc3)cc2)cc1C(=O)O`, the IC50 stood at 13 µM.

`CCCCCCCCS(=O)(=O)Nc1ccc(-c2ccccc2-c2ccccc2)cc1C(=O)O` yielded an IC50 of 10.1 µM.

In turn, `CCCCCCCCS(=O)(=O)Nc1cc(-c2ccccc2Cl)ccc1C(=O)O` gave an IC50 of 26.9 µM.

In the case of `CCCCCCCCS(=O)(=O)Nc1ccc(-c2cccc(Cl)c2)cc1C(=O)O`, the IC50 was 8.9 µM.

Compound `CCCCCCCCS(=O)(=O)Nc1cc(C(=O)c2ccc(CCCC)cc2)ccc1C(=O)O` gave an IC50 of 15.8 µM.

Regarding `CCCCCCCCS(=O)(=O)Nc1ccc(-c2cccc(F)c2)cc1C(=O)O`, the midpoint of inhibition, the IC50, lay at 37.6 µM.

`CCCCCCCCS(=O)(=O)Nc1ccc(-c2ccccc2OC)cc1C(=O)O` showed an IC50 of 27.6 µM.

For `CCCCCCCCS(=O)(=O)Nc1ccc(C(=O)c2ccccc2OC)cc1C(=O)O`, the IC50 was 59.2 µM.

`CCCCCCCCS(=O)(=O)Nc1ccc(C(=O)c2ccc(CCCC)cc2)cc1C(=O)O`: half-maximal inhibition (IC50) was put at 31.7 µM.

Regarding `CCCCCCCCS(=O)(=O)Nc1ccc(-c2ccc(-c3ccccc3)cc2)cc1C(=O)O`, the midpoint of inhibition, the IC50, lay at 29.1 µM.

In turn, `CCCCCCCCS(=O)(=O)Nc1cc(-c2ccc(Cl)cc2)ccc1C(=O)O` yielded an IC50 of 18.1 µM.

`CCCCCCCCS(=O)(=O)Nc1ccc(CCc2ccccc2)cc1C(=O)O` yielded an IC50 of 37.5 µM.

The compound `CCCCCCCCS(=O)(=O)Nc1ccc(-c2ccccc2O)cc1C(=O)O` returned an IC50 of 61.7 µM.

Compound `CCCCCCCCS(=O)(=O)Nc1ccc(C(=O)c2ccc(OC)cc2)cc1C(=O)O` yielded an IC50 of 44.3 µM.

As to `CCCCCCCCS(=O)(=O)Nc1cc(CCc2ccccc2)ccc1C(=O)O`, half-maximal inhibition (IC50) was put at 37.5 µM.

Compound `CCCCCCCCS(=O)(=O)Nc1cc(/C=C/c2ccc(OC)cc2)ccc1C(=O)O` gave an IC50 of 38.7 µM.

`CCCCCCCCS(=O)(=O)Nc1cc(/C=C/c2ccccc2)ccc1C(=O)O` displayed an IC50 of 38 µM.

As for `CCCCCCCCS(=O)(=O)Nc1ccc(CCc2ccc(OC)cc2)cc1C(=O)O`, half-maximal inhibition (IC50) required 26.3 µM.

`CCCCCCCCS(=O)(=O)Nc1cc(-c2ccccc2OC)ccc1C(=O)O` came in with an IC50 of 16.1 µM.

Compound `CCCCCCCCS(=O)(=O)Nc1ccc(-c2ccccc2F)cc1C(=O)O` gave an IC50 of 34.6 µM.

Compound `CCCCCCCCS(=O)(=O)Nc1ccc(/C=C/c2ccccc2)cc1C(=O)O` had an IC50 of 16.3 µM.

In the case of `CCCCCCCCS(=O)(=O)Nc1ccc(/C=C/c2ccc(OC)cc2)cc1C(=O)O`, the IC50 was determined as 37.1 µM.

As for `CCCCCCCCS(=O)(=O)Nc1cc(-c2cccc(Cl)c2)ccc1C(=O)O`, the midpoint of inhibition, the IC50, lay at 13.8 µM.

Compound `CCCCCCCCS(=O)(=O)Nc1cc(C(=O)c2ccc(-c3ccccc3)cc2)ccc1C(=O)O` had an IC50 of 8.5 µM.

`CCCCCCCCS(=O)(=O)Nc1ccc(-c2ccc(OC)cc2)cc1C(=O)O` gave a 50% inhibitory concentration (IC50) of 19.5 µM.

For the compound `CCCCCCCCS(=O)(=O)Nc1ccc(-c2ccc(O)cc2)cc1C(=O)O`, the IC50 worked out at 47.3 µM.
